Experimental data reported in ChEMBL document CHEMBL1140942, “Novel pyrrolidine ureas as C-C chemokine receptor 1 (CCR1) antagonists” (J Med Chem, 2009).
Active and inactive are the calls of the source. The calls are words filed in the database; no cut-off is given here.

What was measured:
[1] = target: T1, C-C chemokine receptor type 1 (Homo sapiens, UniProt P32246); assay: Displacement of [125I]MIP-1-alpha from human recombinant CCR1 expressed in HEK293 cells; assay type: cell-based
T1 sequence (P32246 whole entry): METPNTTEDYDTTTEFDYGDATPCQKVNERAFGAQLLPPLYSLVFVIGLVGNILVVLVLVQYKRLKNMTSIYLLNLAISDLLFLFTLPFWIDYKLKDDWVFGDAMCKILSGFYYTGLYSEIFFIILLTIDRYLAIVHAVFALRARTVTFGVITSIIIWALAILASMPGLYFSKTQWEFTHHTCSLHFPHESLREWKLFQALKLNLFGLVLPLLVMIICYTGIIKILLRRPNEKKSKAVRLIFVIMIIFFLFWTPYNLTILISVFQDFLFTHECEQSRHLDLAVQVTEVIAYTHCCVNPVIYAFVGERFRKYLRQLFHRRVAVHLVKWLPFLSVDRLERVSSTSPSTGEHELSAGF
Method in brief: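 Scintillation proximity binding in 384-well format. Membranes (50 µg/mL) were mixed with SPA beads (10 mg/mL) in buffer of 130 mM NaCl, 5 mM KCl, 1 mM MnCl₂, 50 mM Tris HCl pH 7.4 and 0.1% BSA. Varied compound concentrations added with [¹²⁵I]MIP-1α at 0.1 nM final. Plates spun, incubated 4 h, then counted.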

[2] = Metabolic stability in rat liver microsomes assessed as compound remaining at 1 uM after 30 mins by LC/MS; assay type: ADME, Microsome; conditions: read-out: Stability
Method in brief: (§1)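 Compound at 1 µM incubated with rat or human liver microsomes (300 nM cytochrome P450) in phosphate buffer pH 7.4 with 1 mM NADPH for 30 min at 37 °C. Stopped with acetonitrile and centrifuged. Percent remaining at 30 min determined by LC/MS.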

[3] = Metabolic stability in human liver microsomes assessed as compound remaining at 1 uM after 30 mins by LC/MS; assay type: ADME, Microsome; conditions: read-out: Stability; method in brief: as §1
[4] = Cmax in Sprague-Dawley rat at 5 mg/kg, po; assay type: ADME, organism-based; design: dose 5 mg/kg, route oral; conditions: in vivo
Method in brief: (§2)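 Male Sprague-Dawley rats, three to four per compound, given 5 mg/kg by oral gavage in 0.5% methyl cellulose, either singly or in a cassette. Serial blood drawn from an indwelling arterial cannula up to 6 or 24 h. Plasma proteins precipitated, and parent compound quantified by LC/MS/MS.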

[5] = AUC(0 to 6 hrs) in Sprague-Dawley rat at 5 mg/kg, po; assay type: ADME, organism-based; design: time < 6 hr, dose 5 mg/kg, route oral; conditions: plasma; method in brief: as §2
[6] = target: T2, CX3C chemokine receptor 1 (Homo sapiens) (UniProt P49238); assay: Inhibition of CX3CR1
T2 sequence (whole entry): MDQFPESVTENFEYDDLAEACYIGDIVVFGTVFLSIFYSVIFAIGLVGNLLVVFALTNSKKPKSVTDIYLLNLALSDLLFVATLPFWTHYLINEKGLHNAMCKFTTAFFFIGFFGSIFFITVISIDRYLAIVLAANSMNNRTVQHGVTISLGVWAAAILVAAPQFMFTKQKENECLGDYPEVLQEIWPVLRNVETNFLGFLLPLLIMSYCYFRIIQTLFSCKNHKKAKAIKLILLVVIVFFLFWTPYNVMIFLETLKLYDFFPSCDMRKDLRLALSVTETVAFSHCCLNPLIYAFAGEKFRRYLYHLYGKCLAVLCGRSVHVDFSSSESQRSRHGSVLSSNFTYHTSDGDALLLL

[7] = target: C-C chemokine receptor type 5 (Homo sapiens) (UniProt P51681); assay: Inhibition of CCR5
[8] = target: C-C chemokine receptor type 2 (Homo sapiens) (UniProt P41597); assay: Inhibition of CCR2b
[9] = Oral bioavailability in Sprague-Dawley rat at 5 mg/kg; assay type: ADME, organism-based; conditions: in vivo
Method in brief: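 Oral dosing was 5 mg/kg by gavage in 0.5% methyl cellulose to male Sprague-Dawley rats (three to four), with a 1 mg/kg intravenous dose via indwelling catheter for comparison. Serial arterial-cannula blood sampling. Parent compound in protein-precipitated plasma measured by LC/MS/MS.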

[10] = target: T3, C-C chemokine receptor type 4 (Homo sapiens) (UniProt P51679); assay: Inhibition of CCR4
T3 sequence (whole entry): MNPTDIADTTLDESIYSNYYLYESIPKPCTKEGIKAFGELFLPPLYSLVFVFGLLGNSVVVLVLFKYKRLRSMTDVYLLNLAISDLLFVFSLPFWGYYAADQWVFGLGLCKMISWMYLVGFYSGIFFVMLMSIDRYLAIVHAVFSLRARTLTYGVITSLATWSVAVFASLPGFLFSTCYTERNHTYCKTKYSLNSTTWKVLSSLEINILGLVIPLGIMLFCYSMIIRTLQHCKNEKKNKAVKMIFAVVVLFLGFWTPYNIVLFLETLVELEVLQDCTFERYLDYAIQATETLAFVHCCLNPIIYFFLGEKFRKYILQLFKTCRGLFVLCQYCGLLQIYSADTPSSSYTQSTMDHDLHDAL

[11] = target: T4, C-X-C chemokine receptor type 2 (Homo sapiens) (UniProt P25025); assay: Inhibition of CXCR2
T4 sequence (whole entry): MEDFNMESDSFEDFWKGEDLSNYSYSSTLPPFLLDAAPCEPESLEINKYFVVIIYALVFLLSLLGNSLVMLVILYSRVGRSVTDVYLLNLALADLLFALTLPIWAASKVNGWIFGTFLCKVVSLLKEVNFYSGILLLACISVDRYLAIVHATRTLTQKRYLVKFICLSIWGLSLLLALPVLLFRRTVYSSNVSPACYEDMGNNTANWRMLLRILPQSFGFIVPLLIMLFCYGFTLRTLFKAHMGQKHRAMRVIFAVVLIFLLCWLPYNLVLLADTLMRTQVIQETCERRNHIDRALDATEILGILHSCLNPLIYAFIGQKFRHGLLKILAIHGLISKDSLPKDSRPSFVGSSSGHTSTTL

[12] = test system: Rattus norvegicus; assay: (§3) AUC(0 to infinity) in Sprague-Dawley rat at 5 mg/kg, po; assay type: ADME, organism-based, Plasma; design: time infinity, dose 5 mg/kg, route oral; conditions: in vivo; method in brief: as §2
[13] = target: T5, C-X-C chemokine receptor type 1 (Homo sapiens) (UniProt P25024); assay: Inhibition of CXCR1
T5 sequence (whole entry): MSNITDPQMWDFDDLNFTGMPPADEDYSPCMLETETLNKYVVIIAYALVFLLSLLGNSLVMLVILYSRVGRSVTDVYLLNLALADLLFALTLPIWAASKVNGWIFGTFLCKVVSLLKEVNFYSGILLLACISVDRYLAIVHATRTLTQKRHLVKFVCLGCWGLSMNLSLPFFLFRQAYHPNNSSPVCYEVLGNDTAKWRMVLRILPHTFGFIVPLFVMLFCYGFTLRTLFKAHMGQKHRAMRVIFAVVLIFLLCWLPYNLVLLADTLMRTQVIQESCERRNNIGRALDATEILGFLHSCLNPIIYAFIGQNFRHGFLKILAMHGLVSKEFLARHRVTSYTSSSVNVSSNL

[14] = Half life in Sprague-Dawley rat at 5 mg/kg, po; assay type: ADME, organism-based; design: dose 5 mg/kg, route oral; conditions: in vivo; method in brief: as §2
[15] = as §3; assay type: ADME, organism-based, Plasma; design: time infinity, dose 5 mg/kg, route oral; conditions: Sprague-Dawley, plasma; method in brief: as §2

Sequence of C-C chemokine receptor type 5 (Homo sapiens) (P51681 whole entry, looked up): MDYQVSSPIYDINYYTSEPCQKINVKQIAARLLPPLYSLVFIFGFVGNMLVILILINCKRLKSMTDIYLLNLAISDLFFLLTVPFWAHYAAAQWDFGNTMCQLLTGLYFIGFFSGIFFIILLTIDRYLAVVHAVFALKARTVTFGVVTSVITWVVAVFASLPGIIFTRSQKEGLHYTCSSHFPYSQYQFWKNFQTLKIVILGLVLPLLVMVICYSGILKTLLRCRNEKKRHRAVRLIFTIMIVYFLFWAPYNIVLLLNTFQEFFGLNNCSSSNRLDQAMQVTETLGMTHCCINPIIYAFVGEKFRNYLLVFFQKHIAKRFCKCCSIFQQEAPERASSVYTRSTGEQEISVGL
Sequence of C-C chemokine receptor type 2 (Homo sapiens) (P41597 whole entry, looked up): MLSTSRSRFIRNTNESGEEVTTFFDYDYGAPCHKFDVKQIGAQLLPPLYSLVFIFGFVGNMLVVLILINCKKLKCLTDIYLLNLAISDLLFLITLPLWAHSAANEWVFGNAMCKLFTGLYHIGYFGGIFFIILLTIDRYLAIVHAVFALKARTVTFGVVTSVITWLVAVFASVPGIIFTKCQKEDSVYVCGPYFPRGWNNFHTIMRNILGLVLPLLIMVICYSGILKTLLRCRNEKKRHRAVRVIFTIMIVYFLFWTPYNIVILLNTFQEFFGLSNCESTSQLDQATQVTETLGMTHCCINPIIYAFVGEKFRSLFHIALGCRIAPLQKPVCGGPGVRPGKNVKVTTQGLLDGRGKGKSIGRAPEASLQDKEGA

Row | Compound | IC50 [1] [nM] | other results
1 | CN(Cc1ccc(Cl)cc1)C(=O)[C@H]1CCCN1C(=O)Nc1ccc(Cl)cc1 | 270 | 
2 | Cc1ccc(NC(=O)N2CCC[C@@H]2C(=O)N(C)Cc2ccc(Cl)cc2)cc1 | 680 | 
3 | CN(Cc1ccc(Cl)cc1)C(=O)[C@H]1CCCN1C(=O)Nc1cccc(C(F)(F)F)c1 | 2950 | 
4 | Cc1cc(C(F)(F)F)ccc1NC(=O)N1CCC[C@@H]1C(=O)N(C)Cc1ccc(Cl)cc1 | 50 | remaining at 0.5 h, 1 µM [2]: 81%; remaining at 0.5 h, 1 µM [3]: 58%; Cmax [4]: 699 ng/mL; AUC(0-t) at 6 h [5]: 2590 ng·h/mL
5 | O=C(NCc1ccc(Cl)cc1)[C@H]1CCCN1C(=O)Nc1ccc(Cl)cc1 | > 75000 | 
6 | CCN(Cc1ccc(Cl)cc1)C(=O)[C@H]1CCCN1C(=O)Nc1ccc(Cl)cc1 | 270 | 
7 | CN(Cc1ccc(Cl)cc1)C(=O)[C@H]1CCN1C(=O)Nc1ccc(C(F)(F)F)cc1 | > 100000 | 
8 | CN(Cc1ccc(Cl)cc1)C(=O)[C@@H]1CCCN1C(=O)Nc1ccc(C(F)(F)F)cc1 | > 28000 | 
9 | CCCN(Cc1ccc(Cl)cc1)C(=O)[C@H]1CCCN1C(=O)Nc1ccc(Cl)cc1 | 3600 | 
10 | COc1ccc(NC(=O)N2CCC[C@@H]2C(=O)N(C)Cc2ccc(Cl)cc2)cc1 | 290 | 
11 | COc1ccc(CN(C)C(=O)[C@H]2CCCN2C(=O)Nc2ccc(Cl)cc2)cc1 | > 77000 | 
12 | CC(c1ccc(Cl)cc1)N(C)C(=O)[C@H]1CCCN1C(=O)Nc1ccc(Cl)cc1 (stereo partly specified) | 4700 | 
13 | CN(Cc1ccc(Cl)cc1)C(=O)[C@H]1CCCN1C(=O)Nc1ccc(C(F)(F)F)cc1Cl | 120 | remaining at 0.5 h, 1 µM [2]: 68%; remaining at 0.5 h, 1 µM [3]: 73%; Cmax [4]: 437 ng/mL; AUC(0-t) at 6 h [5]: 2060 ng·h/mL
14 | Cc1ccc(CN(C)C(=O)[C@H]2CCCN2C(=O)Nc2ccc(Cl)cc2)cc1 | 5700 | 
15 | CN(Cc1ccc(C#N)cc1)C(=O)[C@H]1CCCN1C(=O)Nc1ccc(Cl)cc1 | > 13000 | 
16 | CN(Cc1ccc(Cl)cc1)C(=O)[C@H]1CCCN1C(=O)Nc1ccc(C(F)(F)F)cc1 | 140 | Activity [6]: inactive; Activity [7]: inactive; Activity [8]: inactive; bioavailability [9]: 45%; remaining at 0.5 h, 1 µM [2]: 74%; Activity [10]: inactive; Activity [11]: inactive; AUC [12]: 9390 ng·h/mL; remaining at 0.5 h, 1 µM [3]: 78%; Cmax [4]: 834 ng/mL; Activity [13]: inactive; half-life [14]: 4.4 h
17 | O=C([C@H]1CCCN1C(=O)Nc1ccc(Cl)cc1)N(CCO)Cc1ccccc1Cl | 43000 | 
18 | O=C([C@H]1CCCN1C(=O)Nc1ccc(Cl)cc1)N(CCO)Cc1cccc(Cl)c1 | > 100000 | 
19 | O=C([C@H]1CCCN1C(=O)Nc1ccc(Cl)cc1)N(CCO)Cc1ccc(Cl)cc1 | 540 | 
20 | CN(Cc1ccc(Cl)cc1)C(=O)[C@H]1CCCN1C(=O)Nc1ccc(C(F)(F)F)cc1F | 23 | remaining at 0.5 h, 1 µM [2]: 76%; remaining at 0.5 h, 1 µM [3]: 93%; Cmax [4]: 291 ng/mL; AUC(0-t) at 6 h [5]: 1240 ng·h/mL
21 | CN(Cc1ccc(C(F)(F)F)cc1)C(=O)[C@H]1CCCN1C(=O)Nc1ccc(Cl)cc1 | > 100000 | 
22 | Cc1cc(C(F)(F)F)cc(C)c1NC(=O)N1CCC[C@@H]1C(=O)N(C)Cc1ccc(Cl)cc1 | 11 | remaining at 0.5 h, 1 µM [2]: 84%; AUC(0-inf) [15]: 611 ng·h/mL; remaining at 0.5 h, 1 µM [3]: 74%; Cmax [4]: 195 ng/mL
23 | CN(Cc1ccc(Cl)cc1)C(=O)C1CCCCN1C(=O)Nc1ccc(C(F)(F)F)cc1 (stereo unspecified) | > 28000 | 
24 | Cc1cc(CN(C)C(=O)[C@H]2CCCN2C(=O)Nc2ccc(Cl)cc2)ccc1Cl | 4000 | 
25 | CN(Cc1ccc(Cl)cc1)C(=O)[C@H]1CCCN1C(=O)Nc1ccc(F)cc1 | 700 | 
26 | CN(Cc1ccc(Cl)cc1)C(=O)[C@H]1CCCN1C(=O)Nc1ccc(C#N)cc1 | 720 | 
27 | CN(Cc1ccc(F)cc1)C(=O)[C@H]1CCCN1C(=O)Nc1ccc(Cl)cc1 | 1300 | 
28 | Cc1cc(Cl)ccc1CN(C)C(=O)[C@H]1CCCN1C(=O)Nc1ccc(Cl)cc1 | > 100000 | 
